Activity calls are given as the source filed them. The calls are words filed in the database; no cut-off is given here.
tested on: MCF7; assay: Antiproliferative activity against human MCF7 cells incubated for 72 hrs by SRB assay; type: functional, cell-based; conditions: MCF7, 72 h
Method in brief: (§1)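 Sulforhodamine B colorimetric read-out after 72 h drug exposure. Cells kept in DMEM with 10 % FBS and 1 % penicillin/streptomycin at 37 °C under 5 % CO₂, mycoplasma-checked, passaged under 6 months. Compounds given from DMSO stocks diluted in medium, final DMSO ≤ 0.1 % v/v, with DMSO-only parallel cultures as controls. IC50 reported as mean ± SD of three independent determinations, each run in duplicate.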

SMILES | IC50
Cc1ccc(S(=O)(=O)N2CC(CCn3cnc4c(Cl)ncnc43)Oc3ccc(C)cc32)cc1 (centres undefined) | 12.9 µM
Cc1ccc(S(=O)(=O)N2CC(CCn3cnc4c(Cl)nc(Cl)nc43)Oc3ccc(C)cc32)cc1 (centres undefined) | 2.27 µM
Cc1ccc(S(=O)(=O)N2CC(CCn3cnc4c(Cl)ncnc43)Oc3cc(Cl)ccc32)cc1 (centres undefined) | 11.2 µM

tested on: HCT-116; assay: Antiproliferative activity against human HCT-116 cells incubated for 72 hrs by SRB assay; type: functional, cell-based; conditions: HCT-116, 72 h; method in brief: as §1

SMILES | IC50
Cc1ccc(S(=O)(=O)N2CC(CCn3cnc4c(Cl)ncnc43)Oc3ccc(C)cc32)cc1 (centres undefined) | 23.8 µM
Cc1ccc(S(=O)(=O)N2CC(CCn3cnc4c(Cl)nc(Cl)nc43)Oc3ccc(C)cc32)cc1 (centres undefined) | 4.44 µM
Cc1ccc(S(=O)(=O)N2CC(CCn3cnc4c(Cl)ncnc43)Oc3cc(Cl)ccc32)cc1 (centres undefined) | 14.8 µM

species on record: Homo sapiens; assay: Inhibition of human AKT assessed as residual activity at 5 uM relative to control; conditions: not given
Method in brief: (§2)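 Residual kinase activity determined with each compound at 5×10⁻⁶ and 5×10⁻⁵ M, in singlicate per kinase assay, expressed relative to uninhibited control.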

SMILES | Activity
Cc1ccc(S(=O)(=O)N2CC(CCn3cnc4c(Cl)nc(Cl)nc43)Oc3ccc(C)cc32)cc1 (centres undefined) | 88%

species on record: Homo sapiens; assay: Inhibition of human AKT assessed as residual activity at 50 uM relative to control; conditions: not given; method in brief: as §2

SMILES | Activity
Cc1ccc(S(=O)(=O)N2CC(CCn3cnc4c(Cl)nc(Cl)nc43)Oc3ccc(C)cc32)cc1 (centres undefined) | 104%

target: 5'-AMP-activated protein kinase catalytic subunit alpha-1 (Homo sapiens) (UniProt Q13131); assay: Inhibition of human AMPK alpha-1 assessed as residual activity at 5 uM relative to control; conditions: not given; method in brief: as §2
Sequence (Q13131 whole entry, looked up): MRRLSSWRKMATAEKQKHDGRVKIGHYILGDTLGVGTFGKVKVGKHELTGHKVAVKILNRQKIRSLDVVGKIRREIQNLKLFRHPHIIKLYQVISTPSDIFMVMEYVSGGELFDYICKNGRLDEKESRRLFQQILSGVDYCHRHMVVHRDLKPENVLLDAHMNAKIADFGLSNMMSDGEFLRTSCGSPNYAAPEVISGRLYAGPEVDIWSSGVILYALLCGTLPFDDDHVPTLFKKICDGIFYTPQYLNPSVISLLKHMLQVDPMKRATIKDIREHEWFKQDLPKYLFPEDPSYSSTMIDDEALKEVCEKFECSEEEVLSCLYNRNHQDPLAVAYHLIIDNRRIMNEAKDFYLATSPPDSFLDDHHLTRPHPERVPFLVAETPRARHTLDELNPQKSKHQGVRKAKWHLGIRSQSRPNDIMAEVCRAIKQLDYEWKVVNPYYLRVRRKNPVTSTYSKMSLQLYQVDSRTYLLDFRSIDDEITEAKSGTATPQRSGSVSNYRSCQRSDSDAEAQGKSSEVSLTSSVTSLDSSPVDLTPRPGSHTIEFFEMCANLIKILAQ

SMILES | Activity
Cc1ccc(S(=O)(=O)N2CC(CCn3cnc4c(Cl)nc(Cl)nc43)Oc3ccc(C)cc32)cc1 (centres undefined) | 93%

target: 5'-AMP-activated protein kinase catalytic subunit alpha-1 (Homo sapiens) (UniProt Q13131); assay: Inhibition of human AMPK alpha-1 assessed as residual activity at 50 uM relative to control; conditions: not given; method in brief: as §2

SMILES | Activity
Cc1ccc(S(=O)(=O)N2CC(CCn3cnc4c(Cl)nc(Cl)nc43)Oc3ccc(C)cc32)cc1 (centres undefined) | 75%

target: Epidermal growth factor receptor (Homo sapiens) (UniProt P00533); assay: Inhibition of human EGFR assessed as residual activity at 5 uM relative to control; conditions: not given; method in brief: as §2
Sequence (P00533 whole entry): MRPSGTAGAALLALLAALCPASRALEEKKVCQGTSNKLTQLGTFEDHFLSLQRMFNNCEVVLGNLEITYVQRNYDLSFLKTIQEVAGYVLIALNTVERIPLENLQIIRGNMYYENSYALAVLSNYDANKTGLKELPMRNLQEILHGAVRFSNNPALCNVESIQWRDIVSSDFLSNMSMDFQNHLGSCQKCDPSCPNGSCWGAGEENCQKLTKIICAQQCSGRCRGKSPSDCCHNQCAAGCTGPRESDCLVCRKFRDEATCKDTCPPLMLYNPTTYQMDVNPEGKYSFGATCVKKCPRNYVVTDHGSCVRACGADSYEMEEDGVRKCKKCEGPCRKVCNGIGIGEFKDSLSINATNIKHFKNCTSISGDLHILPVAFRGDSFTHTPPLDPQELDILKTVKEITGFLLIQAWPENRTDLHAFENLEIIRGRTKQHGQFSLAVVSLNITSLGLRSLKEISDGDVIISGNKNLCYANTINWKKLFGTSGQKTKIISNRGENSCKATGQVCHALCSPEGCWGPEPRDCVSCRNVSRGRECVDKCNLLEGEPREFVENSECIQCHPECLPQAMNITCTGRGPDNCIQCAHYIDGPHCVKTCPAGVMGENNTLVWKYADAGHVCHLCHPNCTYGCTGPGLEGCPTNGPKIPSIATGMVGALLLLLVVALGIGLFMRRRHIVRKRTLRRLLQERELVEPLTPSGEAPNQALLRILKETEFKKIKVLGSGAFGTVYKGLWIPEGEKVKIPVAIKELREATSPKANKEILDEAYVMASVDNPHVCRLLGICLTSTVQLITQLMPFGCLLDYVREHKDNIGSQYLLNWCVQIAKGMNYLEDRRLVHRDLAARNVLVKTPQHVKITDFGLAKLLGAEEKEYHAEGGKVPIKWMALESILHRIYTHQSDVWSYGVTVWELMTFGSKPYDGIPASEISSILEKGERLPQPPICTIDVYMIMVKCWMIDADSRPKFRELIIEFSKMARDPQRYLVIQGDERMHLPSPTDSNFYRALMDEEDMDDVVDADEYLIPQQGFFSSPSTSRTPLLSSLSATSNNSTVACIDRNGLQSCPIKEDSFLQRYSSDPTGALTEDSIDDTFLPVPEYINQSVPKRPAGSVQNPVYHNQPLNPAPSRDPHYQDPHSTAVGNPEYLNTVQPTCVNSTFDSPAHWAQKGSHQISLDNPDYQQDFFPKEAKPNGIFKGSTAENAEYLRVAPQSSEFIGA

SMILES | Activity
Cc1ccc(S(=O)(=O)N2CC(CCn3cnc4c(Cl)nc(Cl)nc43)Oc3ccc(C)cc32)cc1 (centres undefined) | 96%

target: Epidermal growth factor receptor (Homo sapiens) (UniProt P00533); assay: Inhibition of human EGFR assessed as residual activity at 50 uM relative to control; conditions: not given; method in brief: as §2

SMILES | Activity
Cc1ccc(S(=O)(=O)N2CC(CCn3cnc4c(Cl)nc(Cl)nc43)Oc3ccc(C)cc32)cc1 (centres undefined) | 62%

target: Receptor tyrosine-protein kinase erbB-2 (Homo sapiens) (UniProt P04626); assay: Inhibition of human HER2 assessed as residual activity at 5 uM relative to control; conditions: not given; method in brief: as §2
Sequence (P04626 whole entry): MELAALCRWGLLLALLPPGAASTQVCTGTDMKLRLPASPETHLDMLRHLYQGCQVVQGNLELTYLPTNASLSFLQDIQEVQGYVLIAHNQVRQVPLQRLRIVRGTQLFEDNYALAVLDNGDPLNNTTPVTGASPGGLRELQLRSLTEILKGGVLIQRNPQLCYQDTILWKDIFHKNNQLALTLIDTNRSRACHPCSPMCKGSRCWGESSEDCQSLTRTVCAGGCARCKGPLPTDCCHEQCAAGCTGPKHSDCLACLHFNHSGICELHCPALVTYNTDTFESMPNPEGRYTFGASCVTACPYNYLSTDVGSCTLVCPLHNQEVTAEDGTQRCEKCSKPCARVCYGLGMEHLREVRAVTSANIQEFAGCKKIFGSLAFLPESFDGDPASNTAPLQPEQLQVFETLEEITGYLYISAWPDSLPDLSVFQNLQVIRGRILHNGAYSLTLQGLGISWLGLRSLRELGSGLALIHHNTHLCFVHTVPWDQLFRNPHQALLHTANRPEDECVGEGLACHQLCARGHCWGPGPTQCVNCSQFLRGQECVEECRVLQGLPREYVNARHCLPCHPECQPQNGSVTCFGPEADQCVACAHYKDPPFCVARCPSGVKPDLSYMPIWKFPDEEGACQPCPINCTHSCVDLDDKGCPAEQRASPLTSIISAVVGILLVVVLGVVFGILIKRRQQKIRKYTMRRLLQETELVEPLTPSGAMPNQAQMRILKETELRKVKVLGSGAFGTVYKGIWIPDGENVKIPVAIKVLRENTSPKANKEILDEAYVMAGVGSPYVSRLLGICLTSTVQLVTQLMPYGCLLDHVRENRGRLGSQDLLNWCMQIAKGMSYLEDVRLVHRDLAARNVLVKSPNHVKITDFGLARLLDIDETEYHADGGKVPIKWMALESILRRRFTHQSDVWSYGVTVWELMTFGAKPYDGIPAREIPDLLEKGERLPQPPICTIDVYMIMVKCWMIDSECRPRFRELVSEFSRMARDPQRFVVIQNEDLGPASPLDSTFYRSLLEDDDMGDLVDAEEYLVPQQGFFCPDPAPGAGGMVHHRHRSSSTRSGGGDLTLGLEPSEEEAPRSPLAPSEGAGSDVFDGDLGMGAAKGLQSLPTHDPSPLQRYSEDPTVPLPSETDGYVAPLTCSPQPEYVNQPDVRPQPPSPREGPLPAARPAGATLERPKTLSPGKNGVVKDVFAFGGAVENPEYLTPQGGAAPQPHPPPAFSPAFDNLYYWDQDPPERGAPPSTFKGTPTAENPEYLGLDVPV

SMILES | Activity
Cc1ccc(S(=O)(=O)N2CC(CCn3cnc4c(Cl)nc(Cl)nc43)Oc3ccc(C)cc32)cc1 (centres undefined) | 90%

target: Receptor tyrosine-protein kinase erbB-2 (Homo sapiens) (UniProt P04626); assay: Inhibition of human HER2 assessed as residual activity at 50 uM relative to control; conditions: not given; method in brief: as §2

SMILES | Activity
Cc1ccc(S(=O)(=O)N2CC(CCn3cnc4c(Cl)nc(Cl)nc43)Oc3ccc(C)cc32)cc1 (centres undefined) | 50%

target: Mitogen-activated protein kinase 1 (Homo sapiens) (UniProt P28482); assay: Inhibition of human ERK2 assessed as residual activity at 5 uM relative to control; conditions: not given; method in brief: as §2
Sequence (P28482 whole entry): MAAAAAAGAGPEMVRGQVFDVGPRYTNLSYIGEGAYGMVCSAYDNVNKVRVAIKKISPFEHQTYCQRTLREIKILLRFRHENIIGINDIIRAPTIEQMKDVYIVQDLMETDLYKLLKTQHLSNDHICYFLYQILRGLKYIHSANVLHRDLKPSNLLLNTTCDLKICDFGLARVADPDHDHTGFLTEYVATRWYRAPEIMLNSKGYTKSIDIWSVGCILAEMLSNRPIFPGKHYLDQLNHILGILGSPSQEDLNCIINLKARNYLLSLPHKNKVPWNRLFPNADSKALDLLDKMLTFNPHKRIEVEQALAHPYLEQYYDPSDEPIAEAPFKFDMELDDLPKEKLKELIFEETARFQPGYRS

SMILES | Activity
Cc1ccc(S(=O)(=O)N2CC(CCn3cnc4c(Cl)nc(Cl)nc43)Oc3ccc(C)cc32)cc1 (centres undefined) | 88%

target: Mitogen-activated protein kinase 1 (Homo sapiens) (UniProt P28482); assay: Inhibition of human ERK2 assessed as residual activity at 50 uM relative to control; conditions: not given; method in brief: as §2

SMILES | Activity
Cc1ccc(S(=O)(=O)N2CC(CCn3cnc4c(Cl)nc(Cl)nc43)Oc3ccc(C)cc32)cc1 (centres undefined) | 73%

target: Mitogen-activated protein kinase 8 (Homo sapiens) (UniProt P45983); assay: Inhibition of human JNK1 assessed as residual activity at 5 uM relative to control; conditions: not given; method in brief: as §2
Sequence (P45983 whole entry): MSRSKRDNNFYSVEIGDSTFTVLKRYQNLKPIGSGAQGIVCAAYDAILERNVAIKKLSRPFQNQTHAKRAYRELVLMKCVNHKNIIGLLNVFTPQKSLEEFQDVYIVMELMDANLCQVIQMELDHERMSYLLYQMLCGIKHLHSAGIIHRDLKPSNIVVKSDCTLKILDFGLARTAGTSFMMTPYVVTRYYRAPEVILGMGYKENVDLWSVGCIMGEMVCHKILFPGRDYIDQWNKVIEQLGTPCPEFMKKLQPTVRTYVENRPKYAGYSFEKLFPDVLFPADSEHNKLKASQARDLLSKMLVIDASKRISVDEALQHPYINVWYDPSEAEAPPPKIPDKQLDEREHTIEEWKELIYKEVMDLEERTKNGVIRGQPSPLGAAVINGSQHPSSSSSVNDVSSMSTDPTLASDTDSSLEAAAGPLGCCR

SMILES | Activity
Cc1ccc(S(=O)(=O)N2CC(CCn3cnc4c(Cl)nc(Cl)nc43)Oc3ccc(C)cc32)cc1 (centres undefined) | 96%

target: Mitogen-activated protein kinase 8 (Homo sapiens) (UniProt P45983); assay: Inhibition of human JNK1 assessed as residual activity at 50 uM relative to control; conditions: not given; method in brief: as §2

SMILES | Activity
Cc1ccc(S(=O)(=O)N2CC(CCn3cnc4c(Cl)nc(Cl)nc43)Oc3ccc(C)cc32)cc1 (centres undefined) | 56%

target: T1, LKB1-STRAD-MO25 complex (Homo sapiens) (UniProt Q15831+Q7RTN6+Q9Y376); assay: Inhibition of human LKB1/MO25/STRADalpha assessed as residual activity at 5 uM relative to control; type: protein-complex assay; conditions: not given; method in brief: as §2

SMILES | Activity
Cc1ccc(S(=O)(=O)N2CC(CCn3cnc4c(Cl)nc(Cl)nc43)Oc3ccc(C)cc32)cc1 (centres undefined) | 88%

target: T1, LKB1-STRAD-MO25 complex (Homo sapiens); assay: Inhibition of human LKB1/MO25/STRADalpha assessed as residual activity at 50 uM relative to control; type: protein-complex assay; conditions: not given; method in brief: as §2

SMILES | Activity
Cc1ccc(S(=O)(=O)N2CC(CCn3cnc4c(Cl)nc(Cl)nc43)Oc3ccc(C)cc32)cc1 (centres undefined) | 89%

target: Mitogen-activated protein kinase 14 (Homo sapiens) (UniProt Q16539); assay: Inhibition of human P38-alpha assessed as residual activity at 5 uM relative to control; conditions: not given; method in brief: as §2
Sequence (Q16539 whole entry): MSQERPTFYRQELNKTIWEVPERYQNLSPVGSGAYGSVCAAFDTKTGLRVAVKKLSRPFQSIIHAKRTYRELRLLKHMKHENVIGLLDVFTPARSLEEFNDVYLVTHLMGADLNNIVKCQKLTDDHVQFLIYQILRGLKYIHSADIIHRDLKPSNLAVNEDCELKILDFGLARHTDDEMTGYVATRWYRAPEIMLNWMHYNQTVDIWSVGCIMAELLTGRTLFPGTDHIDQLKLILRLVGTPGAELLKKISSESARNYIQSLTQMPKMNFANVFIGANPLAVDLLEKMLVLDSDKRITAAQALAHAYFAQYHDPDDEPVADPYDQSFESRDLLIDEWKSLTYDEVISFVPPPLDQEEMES

SMILES | Activity
Cc1ccc(S(=O)(=O)N2CC(CCn3cnc4c(Cl)nc(Cl)nc43)Oc3ccc(C)cc32)cc1 (centres undefined) | 112%

target: Mitogen-activated protein kinase 14 (Homo sapiens) (UniProt Q16539); assay: Inhibition of human P38-alpha assessed as residual activity at 50 uM relative to control; conditions: not given; method in brief: as §2

SMILES | Activity
Cc1ccc(S(=O)(=O)N2CC(CCn3cnc4c(Cl)nc(Cl)nc43)Oc3ccc(C)cc32)cc1 (centres undefined) | 82%

tested on: HCT-116; assay: Induction of morphological changes in human HCT-116 cells assessed as multiple cellular remnants formation incubated for 24 hrs by SEM analysis; type: functional, cell-based; conditions: not given

SMILES | Activity
Cc1ccc(S(=O)(=O)N2CC(CCn3cnc4c(Cl)nc(Cl)nc43)Oc3ccc(C)cc32)cc1 (centres undefined) | Active

tested on: HCT-116; assay: Induction of morphological changes in human HCT-116 cells assessed as formation of vesicular bodies incubated for 24 hrs by SEM analysis; type: functional, cell-based; conditions: not given

SMILES | Activity
Cc1ccc(S(=O)(=O)N2CC(CCn3cnc4c(Cl)nc(Cl)nc43)Oc3ccc(C)cc32)cc1 (centres undefined) | Active

tested on: HCT-116; assay: Induction of morphological changes in human HCT-116 cells assessed as formation of membrane blebbing incubated for 24 hrs by SEM analysis; type: functional, cell-based; conditions: not given

SMILES | Activity
Cc1ccc(S(=O)(=O)N2CC(CCn3cnc4c(Cl)nc(Cl)nc43)Oc3ccc(C)cc32)cc1 (centres undefined) | Active

tested on: HCT-116; assay: Induction of morphological changes in human HCT-116 cells assessed as flattening of cellular structure incubated for 24 hrs by SEM analysis; type: functional, cell-based; conditions: not given

SMILES | Activity
Cc1ccc(S(=O)(=O)N2CC(CCn3cnc4c(Cl)nc(Cl)nc43)Oc3ccc(C)cc32)cc1 (centres undefined) | Active

tested on: MCF7; assay: Induction of morphological changes in human MCF7 cells assessed as formation of membrane blebbing incubated for 24 hrs by SEM analysis; type: functional, cell-based; conditions: not given

SMILES | Activity
Cc1ccc(S(=O)(=O)N2CC(CCn3cnc4c(Cl)nc(Cl)nc43)Oc3ccc(C)cc32)cc1 (centres undefined) | Active

tested on: MCF7; assay: Induction of morphological changes in human MCF7 cells assessed as formation of round vesicular bodies incubated for 24 hrs by SEM analysis; type: functional, cell-based; conditions: not given

SMILES | Activity
Cc1ccc(S(=O)(=O)N2CC(CCn3cnc4c(Cl)nc(Cl)nc43)Oc3ccc(C)cc32)cc1 (centres undefined) | Active

tested on: HCT-116; assay: Induction of apoptosis in human HCT-116 cells assessed as late apoptotic cells at 50 uM incubated for 12 hrs by Annexin V-FITC/PI staining based flow cytometry (reference value: 2.8 +/- 0.38 %); type: functional; conditions: not given

SMILES | Activity
Cc1ccc(S(=O)(=O)N2CC(CCn3cnc4c(Cl)nc(Cl)nc43)Oc3ccc(C)cc32)cc1 (centres undefined) | 26.5%

tested on: HCT-116; assay: Induction of apoptosis in human HCT-116 cells assessed as necrotic cells at 50 uM incubated for 12 hrs by Annexin V-FITC/PI staining based flow cytometry (reference value: 3.5 +/- 0.66 %); type: functional; conditions: not given

SMILES | Activity
Cc1ccc(S(=O)(=O)N2CC(CCn3cnc4c(Cl)nc(Cl)nc43)Oc3ccc(C)cc32)cc1 (centres undefined) | 36.3%

tested on: MCF7; assay: Induction of apoptosis in human MCF7 cells assessed as late apoptotic cells at 50 uM incubated for 12 hrs by Annexin V-FITC/PI staining based flow cytometry (reference value: 0.26 +/- 0.09 %); type: functional; conditions: not given

SMILES | Activity
Cc1ccc(S(=O)(=O)N2CC(CCn3cnc4c(Cl)nc(Cl)nc43)Oc3ccc(C)cc32)cc1 (centres undefined) | 77.8%

tested on: MCF7; assay: Induction of apoptosis in human MCF7 cells assessed as early apoptotic cells at 50 uM incubated for 12 hrs by Annexin V-FITC/PI staining based flow cytometry (reference value: 0.33 +/- 0.12 %); type: functional; conditions: not given

SMILES | Activity
Cc1ccc(S(=O)(=O)N2CC(CCn3cnc4c(Cl)nc(Cl)nc43)Oc3ccc(C)cc32)cc1 (centres undefined) | 9.3%

tested on: MCF7; assay: Induction of apoptosis in human MCF7 cells assessed as necrotic cells at 50 uM incubated for 12 hrs by Annexin V-FITC/PI staining based flow cytometry (reference value: 0.56 +/- 0.04 %); type: functional; conditions: not given

SMILES | Activity
Cc1ccc(S(=O)(=O)N2CC(CCn3cnc4c(Cl)nc(Cl)nc43)Oc3ccc(C)cc32)cc1 (centres undefined) | 2.1%

tested on: HCT-116; assay: Induction of cell cycle arrest in human HCT-116 cells assessed as accumulation of cells at G2/M phase at 50 uM incubated for 12 hrs by PI staining based flow cytometry (reference value: 8.3 +/- 0.74 %); type: functional; conditions: not given

SMILES | Activity
Cc1ccc(S(=O)(=O)N2CC(CCn3cnc4c(Cl)nc(Cl)nc43)Oc3ccc(C)cc32)cc1 (centres undefined) | 5.3%

tested on: HCT-116; assay: Induction of cell cycle arrest in human HCT-116 cells assessed as accumulation of cells at S phase at 50 uM incubated for 12 hrs by PI staining based flow cytometry (reference value: 18.7 +/- 0.5 %); type: functional; conditions: not given

SMILES | Activity
Cc1ccc(S(=O)(=O)N2CC(CCn3cnc4c(Cl)nc(Cl)nc43)Oc3ccc(C)cc32)cc1 (centres undefined) | 51.25%

tested on: MCF7; assay: Cytotoxicity against human MCF7 cells at 50 uM incubated for 12 hrs by PI staining based flow cytometry relative to control; type: functional; conditions: not given

SMILES | Activity
Cc1ccc(S(=O)(=O)N2CC(CCn3cnc4c(Cl)nc(Cl)nc43)Oc3ccc(C)cc32)cc1 (centres undefined) | 100%

tested on: MCF7; assay: Antiproliferative activity against human MCF7 cells incubated for 5 days by PrestoBlue assay; type: functional, cell-based; conditions: MCF7, 120 h

SMILES | IC50
Cc1ccc(S(=O)(=O)N2CC(CCn3cnc4c(Cl)nc(Cl)nc43)Oc3ccccc32)cc1 (centres undefined) | 13 µM

tested on: HCT-116; assay: Antiproliferative activity against human HCT-116 cells incubated for 5 days by PrestoBlue assay; type: functional, cell-based; conditions: HCT-116, 120 h

SMILES | IC50
Cc1ccc(S(=O)(=O)N2CC(CCn3cnc4c(Cl)nc(Cl)nc43)Oc3ccccc32)cc1 (centres undefined) | 7.06 µM

tested on: MCF7; assay: Induction of morphological changes in human MCF7 cells assessed as formation of large pores in cell membrane incubated for 12 hrs by SEM analysis; conditions: not given

SMILES | Activity
Cc1ccc(S(=O)(=O)N2CC(CCn3cnc4c(Cl)nc(Cl)nc43)Oc3ccc(C)cc32)cc1 (centres undefined) | Active
